Runt-SMMHC FRET – inhibitors of RUNX1 Runt–CBFb-SMMHC binding, primary screen, biochemical, FRET, Cerulean-Runt, Venus-CBFb-SMMHC, uHTS; inhibition, % at 20 µM; 220,000 compounds, 0.74% hits; Cerulean-Runt/Venus-CBFb-SMMHC FRET ratio 530/480, 1 h;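 active = mean inhibition across duplicate retests at 20 µM reaching about 50%, limit read from the data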;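 note: inhibitors lower the FRET ratio by blocking Runt binding to CBFb-SMMHC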
Target sequence (Q01196 whole entry, looked up): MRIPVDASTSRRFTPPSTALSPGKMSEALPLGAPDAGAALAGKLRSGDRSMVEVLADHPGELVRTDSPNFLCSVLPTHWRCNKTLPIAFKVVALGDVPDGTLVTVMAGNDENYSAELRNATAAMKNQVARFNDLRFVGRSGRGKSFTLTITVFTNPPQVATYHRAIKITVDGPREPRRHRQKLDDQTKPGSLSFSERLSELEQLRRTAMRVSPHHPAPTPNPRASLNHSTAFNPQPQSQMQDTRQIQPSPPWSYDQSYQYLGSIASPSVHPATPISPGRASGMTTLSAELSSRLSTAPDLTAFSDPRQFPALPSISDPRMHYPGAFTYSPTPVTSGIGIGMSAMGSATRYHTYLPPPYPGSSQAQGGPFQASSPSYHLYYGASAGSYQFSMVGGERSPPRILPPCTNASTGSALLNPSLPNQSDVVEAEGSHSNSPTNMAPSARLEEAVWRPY
Target sequence (Q13951 whole entry, looked up): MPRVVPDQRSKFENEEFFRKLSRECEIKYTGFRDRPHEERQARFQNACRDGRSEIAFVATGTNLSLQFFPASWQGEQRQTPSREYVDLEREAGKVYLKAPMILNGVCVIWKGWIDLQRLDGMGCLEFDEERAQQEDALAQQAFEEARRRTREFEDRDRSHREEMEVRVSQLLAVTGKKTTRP
RanGTP-Impb inh – inhibitors of RanGTP-importin-beta interaction, primary screen, biochemical, FRET, CFP-Ran, YFP-importin-beta, homogeneous. inhibition, % (test concentration not listed). cell-free CFP-Ran/YFP-importin-beta FRET ratio. Ran GTPase (GTP-bound) - importin-beta complex. 300,000 compounds, 1.1% hits. AID 2216, 2009;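 active = more than half of the replicate wells show a fall in the fluorescence ratio signal beyond about 16%, limit read from the data, passing the limit was not always enough; inconclusive = exactly half of the replicate wells pass the set limit; inactive = fewer than half of replicates pass the limit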
Rce1 inhib – yeast Rce1p protease inhibitors, primary screen, biochemical, fluorescence, cell-free homogeneous | CAAX prenyl protease 2 (Saccharomyces cerevisiae (strain ATCC 204508 / S288c)), Q03530 | yeast membranes, quenched prenylated peptide cleavage fluorescence | calls only | 290,000 compounds, 0.27% hits | AID 2563, 2010;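 active = fall in fluorescence gain of 50% or more versus controls, with final raw signal at or below 3038400; inconclusive = same 50% fall but final raw signal above 3038400; inactive = fall in fluorescence gain under 50%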
Platelet DG rel – inhibitors of platelet dense granule secretion, primary screen, cell-based, MLPCN, human platelets. 300,000 compounds, 0.22% hits. inhibition, %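 (compounds screened at 7.5 µM in platelet-rich plasma)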. human platelet-rich plasma, SFLLRN dense granule ATP release, luminescence;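 active = mean replicate score, as percent of positive control, at or above 50; inconclusive = mean below 50 but at least one replicate at or above 50; inactive = mean and every replicate below 50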
Runt-CBFb FRET – inhibitors of RUNX1 Runt–CBFb binding, primary screen, biochemical, FRET, Cerulean-Runt, Venus-CBFb, uHTS. Runt-related transcription factor 1 (Homo sapiens) + Core-binding factor subunit beta …. 220,000 compounds, 0.46% hits. inhibition, % at 20 µM. Cerulean-Runt/Venus-CBFb FRET ratio 530/480, 1 h;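 active = inhibition over about 50% at 20 µM in the single-dose screen, limit read from the data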
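Buffer or medium: Tris pH 7.5 buffer with BSA. Assay system: Cerulean-labeled Runt domain protein. Amount: each fluorescent fusion protein 100 nM. Read-out basis: loss of energy transfer signal. Incubation: 1 h compound exposure, room temperature. Probe or stimulus: Venus-CBFb binding partner, 100 nM. Detection: FRET, excitation 422 nm, emission at 530 and 480 nm.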
Large screens that a line does not name were inactive. In the library only some 1.8% were active in any assay of this set; here they are far more common.

O=C(Nc1nc2nccc(-c3ccccc3)n2n1)C(Cl)(Cl)Cl	none
O=C(Nc1ccc2c(c1)OCCO2)C1CCCN(S(=O)(=O)c2cnc[nH]2)C1 (stereo not given)	RanGTP-Impb inh 143.1
COC(=O)C1=C(C)NC2=C(C(=O)CC(C)(C)C2)C1c1ccsc1 (stereo not given)	none
COc1ccc2c(C#N)c3ccccn3c2c1	Runt-SMMHC FRET 92
Cc1cccn2c(=O)c3cc(C#N)c(=NC(=O)c4ccncc4)n(CCCOC(C)C)c3nc12	RanGTP-Impb inh 140, Runt-CBFb FRET 97
Cc1ccn2c(=O)nc(SCC(=O)NC3CCCCC3)nc2c1	none (no result: Runt-SMMHC FRET, Runt-CBFb FRET)
O=C(CN1CCOCC1)Nc1scc2c1c(=O)oc1ccccc12	none
Cn1nc(-c2ccc(Cl)cc2)c2cc(C(=O)NCCCN3CCOCC3)sc21	none
Cc1oc(C)c2c(=O)ccc3c(c12)OC(N)=C(C#N)C3c1ccccc1 (stereo not given)	none
Cc1ccc(NC(=O)CSc2nc3ccccc3c(=O)n2CCCN2CCCCC2)cc1Cl	none
c1csc(-c2ccn[nH]2)c1	none
N#CC1=C(N)C(C#N)(C#N)[C@H](c2ccoc2)[C@H]2CN(Cc3ccccc3)CC=C12	Runt-SMMHC FRET 57, RanGTP-Impb inh 107
Cc1ccc(C2=NN(C(=O)CCC(=O)O)C(c3cn(-c4ccccc4)nc3-c3ccc(C)cc3)C2)cc1 (stereo not given)	RanGTP-Impb inh inconclusive
CSc1nc(/C=C2\C=Nc3ccccc32)c(O)n1C	Platelet DG rel 69.6
Cc1cccc2cc(C3CC(c4cccs4)=NN3C(=O)CCC(=O)O)c(Cl)nc12 (stereo not given)	none
CCOC(=O)/C(C#N)=C/c1c(Oc2cccc(C)c2)nc2c(C)cccn2c1=O	none
Cc1ccc(NC2=CC(=O)CC(c3ccccc3)C2)cc1 (stereo not given)	RanGTP-Impb inh inconclusive
COc1ccc(-c2cn3ccccc3n2)cc1[N+](=O)[O-]	Rce1 inhib active
NC(=O)c1nn(-c2ccc(Cl)cc2Cl)c(=O)cc1O	none
O=S(=O)(c1cccc(Cl)c1Cl)N1CCN(C(=S)NCCCN2CCOCC2)CC1	RanGTP-Impb inh 25.4
CC(=O)Oc1ccc2c(=O)c(-c3nc4ccccc4s3)coc2c1	Platelet DG rel 61
CCCCC1CCC(C(=O)NCc2ccc3c(c2)OCO3)CC1 (stereo not given)	RanGTP-Impb inh 92
COc1ccc(C(=O)COC(=O)CNC(=O)c2cc(OC)cc(OC)c2)cc1	none
COc1ccc(/C=N/NC(=O)c2[nH]c3ccc(C)cc3c2-c2ccccc2)c(C(=O)O)c1OC	RanGTP-Impb inh inconclusive, Rce1 inhib active (no result: Runt-SMMHC FRET, Runt-CBFb FRET)
OCC(Cc1ccccc1)Nc1c2ccccc2nc2ccccc12 (stereo not given)	Runt-SMMHC FRET 59, RanGTP-Impb inh 118, Runt-CBFb FRET 61
CNC(=S)N(Cc1ccc2c(c1)OCO2)C1CC(=O)N(c2ccc(F)cc2)C1=O (stereo not given)	none
CC[C@H]1CC2CN3CCc4c([nH]c5c([C@H]6C[C@H]7[C@H](CC)CN(C)[C@@H](Cc8c6[nH]c6ccccc86)[C@H]7C(=O)OC)c(OC)ccc45)C(C(=O)OC)(C2)C13	none (no result: Runt-SMMHC FRET, Rce1 inhib, Runt-CBFb FRET)
COCCCn1c(=N)c(C(N)=S)cc2c(=O)n3cccc(C)c3nc21	RanGTP-Impb inh active (no result: Runt-SMMHC FRET, Runt-CBFb FRET)
Cc1ccc[n+](CC(=O)Nc2ccc([N+](=O)[O-])cc2Cl)c1	RanGTP-Impb inh 176.1
N=c1c(C(=O)NCc2ccco2)cc2c(=O)n3ccccc3nc2n1Cc1ccc(Cl)cc1	RanGTP-Impb inh 126, Runt-CBFb FRET 66
N#CC1=C(N)Oc2cc(O)c(Cl)cc2C1c1cccnc1 (stereo not given)	RanGTP-Impb inh 52.1 (no result: Runt-SMMHC FRET, Runt-CBFb FRET)
COC(=O)/C(C#N)=C/c1c(Oc2cccc(C)c2C)nc2ccccn2c1=O	none
Cc1ccc(-c2csc3nc4c5ccccc5c(NCCCN(C)C)nn4c(=O)c23)cc1	Rce1 inhib active
CC(=O)Nc1sc2c(c1C#N)CCN(Cc1ccccc1)C2	RanGTP-Impb inh 75.3 (no result: Runt-SMMHC FRET, Runt-CBFb FRET)
Cc1ccc(O)c(Nc2nc(-c3ccccc3)nc3ccccc23)c1	none (no result: Runt-SMMHC FRET, Runt-CBFb FRET)
CCOC(=O)c1c(NC(=S)Nc2ccc(C)cc2)sc2c1CCC2	none
CCOc1ccc(/C=C2\CCCc3c2nc2ccccc2c3C(=O)O)cc1OC	RanGTP-Impb inh 29 (no result: Runt-SMMHC FRET, Runt-CBFb FRET)
Cc1occc1C(=O)O/N=C(\N)c1ccccc1	Platelet DG rel 72
Oc1ccc(CCNc2c3ccccc3nc3ccccc23)cc1O	RanGTP-Impb inh 103 (no result: Runt-SMMHC FRET, Runt-CBFb FRET)
O=C(N/N=C/c1ccc(-c2ccccc2C(=O)O)o1)c1cccs1	none
COc1ccc(CCn2c(=N)c(C(=O)NCC3CCCO3)cc3c(=O)n4ccccc4nc32)cc1OC (stereo not given)	Platelet DG rel inconclusive (no result: Runt-SMMHC FRET, Runt-CBFb FRET)
CNC(=O)/C(C#N)=C/c1c(N2CCCCCC2)nc2c(C)cccn2c1=O	none (no result: Runt-SMMHC FRET, Runt-CBFb FRET)
Cc1cc(C)nc(SCC(=O)NC2=NN=C(c3ccc(Br)cc3)CS2)n1	RanGTP-Impb inh 38 (no result: Runt-CBFb FRET)
COc1ccc(Nc2ccc([N+](=O)[O-])cn2)cc1	none (no result: Runt-SMMHC FRET, Runt-CBFb FRET)
CC(=O)c1cccc(-c2ccc3c(=O)[nH]c(Nc4ccccc4)cc3c2)c1	RanGTP-Impb inh 22 (no result: Runt-SMMHC FRET, Runt-CBFb FRET)
CCCOc1ccc(-c2cn3ccccc3n2)cc1[N+](=O)[O-]	none
CCOC(=O)c1ccc(NC(=O)c2cccc(S(=O)(=O)N3CCN(C(C)=O)CC3)c2)cc1	none (no result: Runt-SMMHC FRET, Runt-CBFb FRET)
CN1/C(=C/C(=O)c2cccs2)Sc2ccccc21	Runt-SMMHC FRET 83
N#C/C(=C\c1cn(CCOc2ccccc2)c2ccccc12)C(=O)NCc1ccco1	none
Cc1cccn2c(=O)c3cc(C#N)c(=NC(=O)c4cccs4)n(CCCOC(C)C)c3nc12	Runt-SMMHC FRET 88, RanGTP-Impb inh 81, Runt-CBFb FRET 79
CCCCCn1c(=N)c(S(=O)(=O)c2ccc(Br)cc2)cc2c(=O)n3cccc(C)c3nc21	RanGTP-Impb inh inconclusive (no result: Runt-SMMHC FRET, Runt-CBFb FRET)
FC(F)(F)c1cccc(-c2nc3nc(Cl)c(Cl)nc3[nH]2)c1	RanGTP-Impb inh 43
O=C(Nc1cc2c(=O)n(-c3ccc(Oc4ccccc4)cc3)ccc2oc1=O)c1ccccc1	Runt-SMMHC FRET 62, RanGTP-Impb inh inconclusive
O=C(C#Cc1ccccc1)c1ccco1	none (no result: Runt-SMMHC FRET, Runt-CBFb FRET)
Cc1cc(=O)n2c(ccc3ccccc32)c1C#N	none
N#C/C(=C(/O)CCCl)c1ccccn1	Runt-SMMHC FRET 92, RanGTP-Impb inh 21
Cc1cccn2c(=O)c3cc(C(N)=S)c(=N)n(CCCN4CCOCC4)c3nc12	Runt-SMMHC FRET 88
Cc1ccc(C(=O)/C=C/c2c[nH]c3ccccc23)cc1	RanGTP-Impb inh 54
Cc1cc(C)cc(N2CC(O)=C(c3nc4ccccc4c(=O)[nH]3)C2=N)c1	Rce1 inhib active
Cc1ccc2nc3c(cc(C(=O)NCc4ccco4)c(=N)n3Cc3ccco3)c(=O)n2c1	RanGTP-Impb inh 89 (no result: Runt-SMMHC FRET, Runt-CBFb FRET)
O=S(=O)(Nc1ccc(-c2ccc(N3CCOCC3)nn2)cc1)c1ccc(Cl)c(Cl)c1	Platelet DG rel 50 (no result: Runt-SMMHC FRET, Runt-CBFb FRET)
Cc1cc(/C=C2\SC(=S)NC2=O)c(C)n1-c1ccc(O)cc1	RanGTP-Impb inh 23.5
COc1cccc(C(c2c(NC(=O)c3ccccc3)sc(C)c2C)N2CCN(C)CC2)c1 (stereo not given)	none
COc1ccc(CCC(=O)NCCS(=O)(=O)N2CCN(c3ccc(F)cc3)CC2)cc1	none (no result: Runt-SMMHC FRET, Runt-CBFb FRET)
